Laboratory results reported in ChEMBL document CHEMBL4152363, “Andrographolide derivative as STAT3 inhibitor that protects acute liver damage in mice” (Bioorg Med Chem, 2018).
Activity calls are given as the source filed them. The rule behind the calls is not given here.

Columns and labels:
[1] = target: T1, Signal transducer and activator of transcription 3 (Homo sapiens, UniProt P40763); assay: Inhibition of IFNgamma-stimulated GFP/FLAG-tagged STAT3 dimerization in human AD293 cells incubated for 6 hrs by Western blot analysis; format: cell-based
T1 sequence (P40763 whole entry): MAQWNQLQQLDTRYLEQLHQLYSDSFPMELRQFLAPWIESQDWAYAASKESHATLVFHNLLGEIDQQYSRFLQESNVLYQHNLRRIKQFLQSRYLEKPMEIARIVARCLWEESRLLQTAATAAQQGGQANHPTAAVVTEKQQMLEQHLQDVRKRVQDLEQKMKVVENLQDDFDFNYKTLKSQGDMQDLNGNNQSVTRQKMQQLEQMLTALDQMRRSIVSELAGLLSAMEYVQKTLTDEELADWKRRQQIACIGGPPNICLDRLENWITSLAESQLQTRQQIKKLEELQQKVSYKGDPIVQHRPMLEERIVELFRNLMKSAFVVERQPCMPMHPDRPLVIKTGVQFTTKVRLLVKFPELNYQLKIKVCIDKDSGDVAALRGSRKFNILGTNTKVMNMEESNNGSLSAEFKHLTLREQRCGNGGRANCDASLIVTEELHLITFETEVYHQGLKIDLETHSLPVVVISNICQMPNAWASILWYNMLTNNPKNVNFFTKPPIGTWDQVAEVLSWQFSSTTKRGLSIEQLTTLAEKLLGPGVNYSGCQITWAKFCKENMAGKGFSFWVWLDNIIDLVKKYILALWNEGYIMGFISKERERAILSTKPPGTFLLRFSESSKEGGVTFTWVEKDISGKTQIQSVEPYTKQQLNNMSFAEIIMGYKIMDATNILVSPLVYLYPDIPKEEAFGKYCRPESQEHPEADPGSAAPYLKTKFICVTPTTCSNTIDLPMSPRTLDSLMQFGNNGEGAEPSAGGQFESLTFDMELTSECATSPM
How it was run: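 AD-293 cells co-transfected 48 h with GFP- and FLAG-tagged STAT3 plasmids, then IFN-γ with or without compound for 6 h; 100 μg lysate (RIPA) immunoprecipitated with anti-FLAG and protein G beads; blots probed for GFP and FLAG, chemiluminescent detection.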

[2] = target: T1, Signal transducer and activator of transcription 3; assay: Inhibition of IFNgamma-stimulated STAT3 activation in human AD293 cells incubated with IFNgamma for 16 hrs followed by compound addition measured after 24 hrs by luciferase reporter gene assay; format: cell-based
How it was run: (§1)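 AD-293 or HeLa cells in DMEM/10% FBS stimulated with 20 pg/mL IFN-γ; compound treatment 24 h; luciferase activity measured in cell extracts; EC50 derived.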

[3] = target: T1, Signal transducer and activator of transcription 3; assay: Inhibition of IL-6 stimulated STAT3 activation in human AD293 cells incubated with IL-6 for 16 hrs followed by compound addition measured after 6 hrs by luciferase reporter gene assay; format: cell-based
How it was run: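 AD-293 cells stimulated with 2.5 μg/mL IL-6; compound treatment 6 h; luciferase activity read from cell extracts; EC50 derived.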

[4] = target: T1, Signal transducer and activator of transcription 3; assay: Inhibition of […] activation in human AD293 cells incubated […] for 16 hrs followed by compound addition measured after 4 hrs by luciferase reporter gene assay; format: cell-based
AD293 = assay: Cytotoxicity against human AD293 cells; format: cell-based; conditions: ad293
How it was run: (§2)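 AD-293 or HeLa cells grown in high-glucose DMEM with 10% FBS and 1% penicillin-streptomycin; compound exposure 24 h; cytotoxicity reported as CC10.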

[5] = target: T1, Signal transducer and activator of transcription 3; assay: Inhibition of IFNgamma-stimulated STAT3 activation in human HeLa cells incubated with IFNgamma for 16 hrs followed by compound addition measured after 24 hrs by luciferase reporter gene assay; format: cell-based; how it was run: as §1
[6] = target: T1, Signal transducer and activator of transcription 3; assay: Inhibition of […] activation in human HeLa cells incubated […] for 16 hrs followed by compound addition measured after 4 hrs by luciferase reporter gene assay; format: cell-based
How it was run: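 NF-κB pathway in AD-293 or HeLa cells stimulated with 50 ng/mL TNF-α; compound treatment 4 h; luciferase activity read from cell extracts; EC50 derived.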

HeLa = assay: Cytotoxicity against human HeLa cells; format: cell-based; how it was run: as §2
[7] = target: T2, Signal transducer and activator of transcription 1-alpha/beta (Homo sapiens) (UniProt P42224); assay: Inhibition of IFNgamma-stimulated STAT1 phosphorylation at Tyr701 residues in human AD293 cell lysates incubated with IFNgamma followed by compound addition at 10 uM by Western blot analysis
T2 sequence (whole entry): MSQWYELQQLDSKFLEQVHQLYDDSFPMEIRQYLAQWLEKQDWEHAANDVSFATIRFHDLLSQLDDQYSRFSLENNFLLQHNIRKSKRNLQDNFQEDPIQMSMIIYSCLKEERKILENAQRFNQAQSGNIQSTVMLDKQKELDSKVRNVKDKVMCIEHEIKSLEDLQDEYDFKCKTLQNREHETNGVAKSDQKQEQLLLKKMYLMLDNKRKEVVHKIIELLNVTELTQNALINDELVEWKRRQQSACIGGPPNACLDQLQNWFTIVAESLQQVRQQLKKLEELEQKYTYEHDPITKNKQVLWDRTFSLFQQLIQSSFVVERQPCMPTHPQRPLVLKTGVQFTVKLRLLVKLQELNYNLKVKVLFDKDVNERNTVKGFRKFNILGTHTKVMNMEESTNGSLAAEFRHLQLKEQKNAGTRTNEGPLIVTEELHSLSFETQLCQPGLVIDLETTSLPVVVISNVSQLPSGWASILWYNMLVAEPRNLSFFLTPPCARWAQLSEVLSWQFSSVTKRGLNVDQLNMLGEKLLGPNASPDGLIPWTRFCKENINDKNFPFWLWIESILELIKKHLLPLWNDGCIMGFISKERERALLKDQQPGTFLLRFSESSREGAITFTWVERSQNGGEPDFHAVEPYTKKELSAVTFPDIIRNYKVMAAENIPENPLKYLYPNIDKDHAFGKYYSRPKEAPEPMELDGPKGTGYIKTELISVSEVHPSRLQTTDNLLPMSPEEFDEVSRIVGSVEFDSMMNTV
How it was run: (§3)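 AD-293 cells treated with 1 μg/mL IFN-γ alone or with compounds at 10 μM; phospho- and total STAT1 and STAT3 assessed by western blot; representative of at least three independent experiments.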

[8] = target: T1, Signal transducer and activator of transcription 3; assay: Inhibition of IFNgamma-stimulated STAT3 phosphorylation at Tyr705 residues in human AD293 cell lysates incubated with IFNgamma followed by compound addition at 10 uM by Western blot analysis; how it was run: as §3

| IC50 [1] [µM] | EC50 [2] [µM] | EC50 [3] [µM] | EC50 [4] [µM] | EC50 [5] [µM] | EC50 [6] [µM] | inhibition [7] | inhibition [8] | Compound | CC10 (AD293) [µM] | CC10 (HeLa) [µM] |
| --- | --- | --- | --- | --- | --- | --- | --- | --- | --- | --- |
| 86 | – | – | – | – | – | – | – | Cc1ccc(S(=O)(=O)OCC(=O)Nc2ccc(C(=O)O)cc2)cc1 | – | – |
| – | 5.39 | 4.16 | > 10 | 6.15 | > 10 | inactive | inactive | CC(C)(C)[Si](C)(C)O[C@@H]1CC[C@]2(C)[C@H](CC[C@@]3(CO3)[C@H]2C/C=C2/C(=O)OC[C@H]2O)[C@]1(C)CO | > 10 | > 10 |
| – | 5.38 | > 10 | > 10 | 8.34 | > 10 | inactive | inactive | CC(C)(C)[Si](C)(C)O[C@@H]1CC[C@]2(C)[C@H](CC[C@]3(CO3)[C@H]2C/C=C2/C(=O)OC[C@H]2O)[C@]1(C)CO | > 10 | > 10 |

The remaining lines, values behind:

| Compound | IC50 [1] [µM] | EC50 [2] [µM] | EC50 [3] [µM] | EC50 [4] [µM] | EC50 [5] [µM] | EC50 [6] [µM] | inhibition [7] | inhibition [8] | CC10 (AD293) [µM] | CC10 (HeLa) [µM] |
| --- | --- | --- | --- | --- | --- | --- | --- | --- | --- | --- |
| C=C1CC[C@@H]2[C@](C)(CO)[C@H](O)CC[C@@]2(C)[C@@H]1C/C=C1/C(=O)OC[C@H]1O[Si](C)(C)C(C)(C)C | – | 5.68 | 10.6 | > 10 | 6.57 | > 10 | inactive | inactive | > 10 | > 10 |
| C=C1CC[C@@H]2[C@](C)(CO[Si](C)(C)C(C)(C)C)[C@H](OC(C)=O)CC[C@@]2(C)[C@@H]1C/C=C1/C(=O)OC[C@H]1OC(C)=O | – | 5.05 | > 10 | > 10 | 5.8 | > 10 | inactive | inactive | > 10 | > 10 |
